Calls of active or inactive are those of the source.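 How the source made its calls: active means toxic dose over ten times the dose restoring drug killing, with toxic dose under 15 µM; inactive means the rest.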
System: Jurkat/DNR viability with daunorubicin, trypan blue, 7 d
Assay: chemoreversal in ABCB1 cells, dose response, ABC transporter inhibitor project, paired ABCG2 counter-screen, SAR hit validation (AID 488973)
Settings: for CC50: measured here: toxicity without chemotherapeutic (TD50)
Outline: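 Test system: ABCB1-expressing drug-resistant Jurkat/DNR cells / Amount: 100,000 cells per mL / Dosing: test compound dose series from 0.1 to 100 µM / Incubation: 7-day exposure of cells to test compound / Technique: cell counting after trypan blue staining / Read-out basis: chemo-reversal 50% concentration (CR50) set against 50% toxic dose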

| Structure (SMILES) | EC50 | CC50 [µM] |
| --- | --- | --- |
| O=C(c1ccoc1)N1CCN(c2cc(-c3ccccc3)nc3cc(-c4ccncc4)nn23)CC1 | 1.52 µM (inactive) | 9.52 |
| O=C(c1ccco1)N1CCN(c2c3c(nc4cc(-c5cccc(F)c5)nn24)CCCC3)CC1 | 2.94 µM (inactive) | 5.32 |
| COc1cccc(-c2cc3nc(-c4ccco4)cc(N4CCN(C(=O)c5ccoc5)CC4)n3n2)c1 | 0.47 µM (inactive) | 5.52 |
| COc1ccc(-c2[nH]nc3nc(N4CCN(C(=O)c5ccoc5)CC4)cc(C(F)(F)F)c23)cc1 | 0.33 µM (inactive) | 0.455 |
| COc1ccc(-c2cc3nc(-c4ccccc4)cc(N4CCN(C(=O)c5ccccc5)CC4)n3n2)cc1 | 0.19 µM | 16.9 |
| O=C(c1ccoc1)N1CCN(c2cc(-c3cccnc3)nc3cc(-c4cccc(Cl)c4)nn23)CC1 | 0.2 µM (inactive) | 5.33 |
| O=C(c1ccncc1)N1CCN(c2cc(-c3ccccc3)nc3cc(-c4cccc(Cl)c4)nn23)CC1 | 0.25 µM (inactive) | 10.9 |
| O=C(Cc1ccccc1)N1CCN(c2cc(-c3ccccc3)nc3cc(-c4cccc(Cl)c4)nn23)CC1 | 0.51 µM | 17.8 |
| Cc1cc(N2CCN(C(=O)c3ccco3)CC2)n2nc(-c3ccccc3)nc2n1 | 4.92 µM (inactive) | 11.8 |
| O=C(c1ccoc1)N1CCN(c2cc(-c3ccncc3)nc3cc(-c4cccc(Cl)c4)nn23)CC1 | 0.6 µM (inactive) | 13.5 |
| Cc1nc2cc(-c3ccc4c(c3)OCO4)nn2c(N2CCN(C(=O)c3ccoc3)CC2)c1C | 0.13 µM | > 100 |
| CC(=O)N1CCN(c2c(C)c(C)nc3cc(-c4cccc(F)c4)nn23)CC1 | 19.8 µM (inactive) | > 100 |
| Cc1cc(N2CCN(C(=O)c3ccco3)CC2)n2nc(C)c(-c3ccccc3)c2n1 | 3.58 µM (inactive) | 3.31 |
| COc1cc(OC)cc(-c2cc3nc(C)c(C)c(N4CCN(C(=O)c5ccoc5)CC4)n3n2)c1 | 0.1 µM (inactive) | 9.52 |
| O=C(c1cccnc1)N1CCN(c2cc(-c3ccccc3)nc3cc(-c4cccc(Cl)c4)nn23)CC1 | 0.17 µM (inactive) | 4.72 |
| COc1cccc(-c2cc3nc(C)c(C)c(N4CCN(Cc5ccco5)CC4)n3n2)c1 | 0.02 µM | > 100 |
| Cc1ccc(-c2cc3nc(-c4ccccc4)cc(N4CCN(C(=O)c5ccoc5)CC4)n3n2)cc1 | 0.29 µM (inactive) | 5.77 |
| O=C(c1ccco1)N1CCN(c2cc(Cc3ccccc3)nc3cc(-c4cccc(Cl)c4)nn23)CC1 | 1.41 µM (inactive) | 8.47 |
| COc1cccc(-c2cc3nc(C)c(C)c(N4CCN(C(=O)c5ccoc5)CC4)n3n2)c1 | 0.82 µM | > 100 |

| Structure (SMILES) | EC50 | CC50 [µM] |
| --- | --- | --- |
| Cc1nc2cc(-c3cccc(Cl)c3)nn2c(N2CCN(C(=O)c3ccco3)CC2)c1C | 1.58 µM | > 100 |
| COc1ccc(-c2cc3nc(C)c(C)c(N4CCN(C(=O)c5ccco5)CC4)n3n2)cc1 | 0.53 µM | > 100 |
| O=C(c1ccoc1)N1CCN(c2cc(-c3ccco3)nc3cc(-c4ccccc4)nn23)CC1 | 0.55 µM (inactive) | 5.52 |
| COc1cccc(C(=O)N2CCN(c3cc(-c4ccccc4)nc4cc(-c5cccc(Cl)c5)nn34)CC2)c1 | 0.35 µM | > 100 |
| Cc1nc2cc(-c3cccc(Cl)c3)nn2c(N2CCN(C(=O)c3ccoc3)CC2)c1C | 0.51 µM (inactive) | 5.33 |
| COc1ccccc1-c1cc2nc(-c3ccccc3)cc(N3CCN(C(=O)c4ccoc4)CC3)n2n1 | 0.45 µM (inactive) | 4.37 |
| O=C(c1ccoc1)N1CCN(c2cc(-c3ccco3)nc3cc(-c4cccc(Cl)c4)nn23)CC1 | 0.53 µM (inactive) | 8.53 |
| O=C(c1ccco1)N1CCN(c2cc(-c3ccccc3)nc3cc(-c4cccc(F)c4)nn23)CC1 | 0.58 µM (inactive) | 2.16 |
| O=C(c1ccco1)N1CCN(c2cc(-c3ccccc3)nc3cc(-c4cccc(Cl)c4)nn23)CC1 | 0.7 µM (inactive) | 3.18 |
| COc1ccc(-c2cc3nc(C)c(C)c(N4CCN(C(C)=O)CC4)n3n2)cc1 | 6 µM | 105 |
| Cc1nc2cc(-c3ccc(F)cc3)nn2c(N2CCN(C(=O)c3ccco3)CC2)c1C | 1.82 µM (inactive) | 5.33 |
| Cc1nc2ncnn2c(N2CCN(C(=O)c3ccco3)CC2)c1Cc1ccccc1 | 12.3 µM (inactive) | > 100 |
| COc1cccc(-c2cc(N3CCN(C(=O)c4ccoc4)CC3)n3nc(-c4cccc(OC)c4)cc3n2)c1 | 0.03 µM (inactive) | 7.93 |
| COc1ccc(-c2cc3nc(-c4ccccc4)cc(N4CCN(C(=O)c5ccsc5)CC4)n3n2)cc1 | 0.14 µM (inactive) | 4.9 |
| Cc1nc2cc(-c3cccc(Cl)c3)nn2c(N2CCN(C(=O)c3ccsc3)CC2)c1C | 1.13 µM (inactive) | 10.1 |
| Cc1cc(N2CCN(C(=O)c3ccco3)CC2)n2nc(-c3ccc(F)cc3)cc2n1 | 5.33 µM (inactive) | 4.2 |
| O=C(C1CCCO1)N1CCN(c2c3c(nc4cc(-c5cccc(F)c5)nn24)CCCC3)CC1 (centres undefined) | 3.58 µM (inactive) | 12.3 |
| COc1ccc(-c2cc3nc(-c4ccccc4)cc(N4CCN(C(=O)c5ccoc5)CC4)n3n2)cc1 | 0.23 µM (inactive) | 5.54 |
